What all share (format): functional
Experiment [1] concerns Haemophilus influenzae. As to the kind of experiment: Antimicrobial activity against gBLNAS Haemophilus influenzae by agar dilution method. The procedure, abridged:
(§1)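 Agar dilution on Mueller-Hinton agar with 0.5% yeast extract, 2% defibrinated heat-treated horse blood and 15 μg/ml β-NAD+. Plates were incubated 20 h at 37°C in 5% CO2, and the MIC was read. Clinical pediatric isolates (2005–2008) were assigned to genetic resistance classes by PCR.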
For orientation: In agar dilution, organisms are placed on agar that contains the substance at set levels.

In experiment [2] the test system is Haemophilus influenzae. As to the kind of experiment: Antimicrobial activity against gBLPACR-1 Haemophilus influenzae by agar dilution method. The procedure, abridged:
as §1

The test system of experiment [3] is Haemophilus influenzae. As to the kind of experiment: Antimicrobial activity against gBLPAR-TEM1 Haemophilus influenzae by agar dilution method. The procedure, abridged: (§2)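 Agar dilution MICs on Mueller-Hinton agar with 0.5% yeast extract, 2% defibrinated heat-treated horse blood and 15 μg/ml β-NAD+. Plates read after 20 h at 37°C in 5% CO2. Paediatric clinical isolates (2005–2008) assigned to genetic β-lactam resistance class by PCR. Values are MIC range, MIC50 and MIC90 per class.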

In experiment [4] the test system is Haemophilus influenzae. The experiment in a line: Antimicrobial activity against gBLPACR-2 Haemophilus influenzae by agar dilution method. The procedure, abridged: as §2
Experiment [5] relates to Haemophilus influenzae. The experiment in a line: Antimicrobial activity against gBLNAR Haemophilus influenzae by agar dilution method. In outline:
as §2

For experiment [6], the system named is Haemophilus influenzae. As to the kind of experiment: Antimicrobial activity against gLow-BLNAR Haemophilus influenzae by agar dilution method. In outline: as §1
In experiment [7] the test system is Haemophilus influenzae. The experiment in a line: Bactericidal activity against gBLNAR Haemophilus influenzae JPH002 assessed as reduction in bacterial load at MIC after 4 hrs by time-kill analysis. In outline:
(§3)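 Colonies precultured on chocolate agar were suspended in MH broth to 0.5 McFarland, diluted 10-fold in MH broth with yeast extract, horse blood and β-NAD+, then grown 120 min at 37°C. 500 μl was inoculated into 9.5 ml of the same supplemented broth containing drug at the MIC or 2× MIC, with or without 10% fresh human serum. Tubes were incubated static and viable counts sampled at set intervals.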

Experiment [8] has as its system Haemophilus influenzae. As to the kind of experiment: Bactericidal activity against gBLNAR Haemophilus influenzae JPH1306 assessed as reduction in bacterial load at MIC after 4 hrs by time-kill analysis in presence of 10% human serum. The procedure, abridged:
as §3

In experiment [9] the test system is Haemophilus influenzae. The experiment in a line: Bactericidal activity against gBLNAR Haemophilus influenzae JPH002 assessed as reduction in bacterial load at MIC after 6 hrs by time-kill analysis in presence of 10% human serum. In outline:
as §3

For experiment [10], the system named is Haemophilus influenzae. As to the kind of experiment: Bactericidal activity against gBLNAR Haemophilus influenzae JPH1306 assessed as reduction in bacterial load at MIC after 2 hrs by time-kill analysis in presence of 10% human serum. The procedure, abridged:
as §3

For experiment [11], the system named is Haemophilus influenzae. As to the kind of experiment: Bactericidal activity against gBLNAR Haemophilus influenzae JPH1306 assessed as reduction in bacterial load at MIC after 6 hrs by time-kill analysis. The procedure, abridged:
as §3

In experiment [12] the test system is Haemophilus influenzae. The experiment in a line: Bactericidal activity against gBLNAR Haemophilus influenzae JPH002 assessed as reduction in bacterial load at MIC after 6 hrs by time-kill analysis. The procedure, abridged:
as §3

Experiment [13] has as its system Haemophilus influenzae. As to the kind of experiment: Bactericidal activity against gBLNAR Haemophilus influenzae JPH1306 assessed as reduction in bacterial load at MIC after 6 hrs by time-kill analysis in presence of 10% human serum. In outline:
as §3

For experiment [14], the system named is Haemophilus influenzae. As to the kind of experiment: Bactericidal activity against gBLNAR Haemophilus influenzae JPH002 assessed as reduction in bacterial load at MIC after 4 hrs by time-kill analysis in presence of 10% human serum. The procedure, abridged:
as §3

Experiment [15] has as its system Haemophilus influenzae. As to the kind of experiment: Bactericidal activity against gBLNAR Haemophilus influenzae JPH1306 assessed as reduction in bacterial load at MIC after 4 hrs by time-kill analysis. In outline: as §3
The test system of experiment [16] is Haemophilus influenzae. As to the kind of experiment: Bactericidal activity against gBLNAR Haemophilus influenzae JPH002 assessed as reduction in bacterial load at MIC after 2 hrs by time-kill analysis in presence of 10% human serum. In outline:
as §3

Values after ≈ are worked out from the molar mass of the structure shown.

For the compound `CO/N=C(\C(=O)N[C@@H]1C(=O)N2C(C(=O)O)=C(COC(C)=O)CS[C@H]12)c1csc(N)n1` [CEFOTAXIME], the values for the MIC50 in the experiment on Haemophilus influenzae [1], against Haemophilus influenzae [5] and against Haemophilus influenzae [6] were 0.016 µg/mL (≈ 0.0351 µM), 0.5 µg/mL (≈ 1.1 µM) and 0.031 µg/mL (≈ 0.0681 µM), respectively. Also, the MIC90 against Haemophilus influenzae [1] turned out to be 0.031 µg/mL (≈ 0.0681 µM); with Haemophilus influenzae [5], 1 µg/mL (≈ 2.2 µM); with Haemophilus influenzae [6], 0.12 µg/mL (≈ 0.263 µM). Also, the MIC in the experiment on Haemophilus influenzae [2] came out at 0.031 µg/mL (≈ 0.0681 µM); with Haemophilus influenzae [3], 0.008 µg/mL (≈ 0.0176 µM); in the experiment with Haemophilus influenzae [4], 0.25 µg/mL (≈ 0.549 µM).

As to `CC[C@H]1OC(=O)[C@H](C)[C@@H](O[C@H]2C[C@@](C)(OC)[C@@H](O)[C@H](C)O2)[C@H](C)[C@@H](O[C@@H]2O[C@H](C)C[C@H](N(C)C)[C@H]2O)[C@](C)(O)C[C@@H](C)CN(C)[C@H](C)[C@@H](O)[C@]1(C)O` [AZITHROMYCIN], the MIC50 in the experiment with Haemophilus influenzae [1], in the experiment on Haemophilus influenzae [5] and in the experiment on Haemophilus influenzae [6] was 2 µg/mL (≈ 2.67 µM) each time. Besides, the MIC90 came to 4 µg/mL (≈ 5.34 µM) with Haemophilus influenzae [1], 4 µg/mL (≈ 5.34 µM) against Haemophilus influenzae [5] and 2 µg/mL (≈ 2.67 µM) in the experiment with Haemophilus influenzae [6]. Further, the MIC in the experiment on Haemophilus influenzae [2] is 2 µg/mL (≈ 2.67 µM); against Haemophilus influenzae [3] it was 1 µg/mL (≈ 1.34 µM); against Haemophilus influenzae [4], 2 µg/mL (≈ 2.67 µM).

As to `CC1(C)S[C@@H]2[C@H](NC(=O)[C@H](N)c3ccccc3)C(=O)N2[C@H]1C(=O)O` [AMPICILLIN], the MIC50 against Haemophilus influenzae [1] was found to be 0.25 µg/mL (≈ 0.715 µM); against Haemophilus influenzae [5] it was 2 µg/mL (≈ 5.72 µM); in the experiment on Haemophilus influenzae [6], 1 µg/mL (≈ 2.86 µM). Moreover, the MIC90 against Haemophilus influenzae [1] was 0.5 µg/mL (≈ 1.43 µM); against Haemophilus influenzae [5], 8 µg/mL (≈ 22.9 µM); in the experiment on Haemophilus influenzae [6], 1 µg/mL (≈ 2.86 µM). Further, the values for the MIC in the experiment with Haemophilus influenzae [2], in the experiment on Haemophilus influenzae [3] and in the experiment on Haemophilus influenzae [4] were 8 µg/mL (≈ 22.9 µM), 8 µg/mL (≈ 22.9 µM) and 2 µg/mL (≈ 5.72 µM), respectively.

Consider `CC[C@H]1OC(=O)[C@H](C)[C@@H](O[C@H]2C[C@@](C)(OC)[C@@H](O)[C@H](C)O2)[C@H](C)[C@@H](O[C@@H]2O[C@H](C)C[C@H](N(C)C)[C@H]2O)[C@](C)(OC)C[C@@H](C)C(=O)[C@H](C)[C@@H](O)[C@]1(C)O` [CLARITHROMYCIN], for which the MIC50 with Haemophilus influenzae [1], in the experiment with Haemophilus influenzae [5] and against Haemophilus influenzae [6] was 8 µg/mL (≈ 10.7 µM) each time. Also, the MIC90 against Haemophilus influenzae [1], with Haemophilus influenzae [5] and in the experiment on Haemophilus influenzae [6] was 16 µg/mL (≈ 21.4 µM) in each case. Besides, the MIC in the experiment on Haemophilus influenzae [2], against Haemophilus influenzae [3] and against Haemophilus influenzae [4] was 8 µg/mL (≈ 10.7 µM) throughout.

For the compound `C[C@@H](O)[C@H]1C(=O)N2C(C(=O)O)=C(S[C@@H]3CN[C@H](C(=O)N(C)C)C3)[C@H](C)[C@H]12` [MEROPENEM], the MIC50 with Haemophilus influenzae [1] came out at 0.063 µg/mL (≈ 0.164 µM); in the experiment with Haemophilus influenzae [5], 0.25 µg/mL (≈ 0.652 µM); against Haemophilus influenzae [6] it was 0.12 µg/mL (≈ 0.313 µM). The MIC90 in the experiment on Haemophilus influenzae [1] was 0.12 µg/mL (≈ 0.313 µM); in the experiment on Haemophilus influenzae [5], 0.5 µg/mL (≈ 1.3 µM); against Haemophilus influenzae [6] it was 0.25 µg/mL (≈ 0.652 µM). The MIC came to 0.063 µg/mL (≈ 0.164 µM) with Haemophilus influenzae [2], 0.031 µg/mL (≈ 0.0808 µM) in the experiment with Haemophilus influenzae [3] and 0.063 µg/mL (≈ 0.164 µM) with Haemophilus influenzae [4].

`C=CC1=C(C(=O)O)N2C(=O)[C@@H](NC(=O)/C(=N\O)c3csc(N)n3)[C@H]2SC1` [CEFDINIR]: the MIC50 with Haemophilus influenzae [1] was determined as 0.25 µg/mL (≈ 0.632 µM); in the experiment on Haemophilus influenzae [5] it was 8 µg/mL (≈ 20.2 µM); in the experiment on Haemophilus influenzae [6], 0.5 µg/mL (≈ 1.26 µM). The MIC90 in the experiment with Haemophilus influenzae [1] was found to be 0.5 µg/mL (≈ 1.26 µM); in the experiment on Haemophilus influenzae [5], 32 µg/mL (≈ 80.9 µM); in the experiment on Haemophilus influenzae [6] it was 2 µg/mL (≈ 5.06 µM). In addition, the MIC was 1 µg/mL (≈ 2.53 µM) against Haemophilus influenzae [2], 0.25 µg/mL (≈ 0.632 µM) in the experiment with Haemophilus influenzae [3], 8 µg/mL (≈ 20.2 µM) in the experiment on Haemophilus influenzae [4] and 0.5 µg/mL (≈ 1.26 µM) with Haemophilus influenzae [6].

Regarding `C[C@@H](O)[C@H]1C(=O)N2C(C(=O)O)=C(SC3CN(C4=NCCS4)C3)[C@H](C)[C@H]12` [TEBIPENEM], the MIC50 in the experiment on Haemophilus influenzae [1] was 0.063 µg/mL (≈ 0.164 µM); in the experiment on Haemophilus influenzae [5], 0.25 µg/mL (≈ 0.652 µM); against Haemophilus influenzae [6], 0.25 µg/mL (≈ 0.652 µM). Besides, the results for the MIC90 against Haemophilus influenzae [1], against Haemophilus influenzae [5] and with Haemophilus influenzae [6] were 0.12 µg/mL (≈ 0.313 µM), 1 µg/mL (≈ 2.61 µM) and 0.5 µg/mL (≈ 1.3 µM), respectively. The log10cfu in the experiment with Haemophilus influenzae [7], in the experiment with Haemophilus influenzae [8], in the experiment on Haemophilus influenzae [9], in the experiment on Haemophilus influenzae [10], in the experiment with Haemophilus influenzae [11] and in the experiment with Haemophilus influenzae [12] was 3 throughout. Moreover, the log10cfu with Haemophilus influenzae [13], in the experiment with Haemophilus influenzae [14], in the experiment on Haemophilus influenzae [15] and in the experiment with Haemophilus influenzae [16] was 3 in each case. Further, the MIC was determined as 0.12 µg/mL (≈ 0.313 µM) in the experiment on Haemophilus influenzae [2], 0.063 µg/mL (≈ 0.164 µM) against Haemophilus influenzae [3] and 0.25 µg/mL (≈ 0.652 µM) in the experiment on Haemophilus influenzae [4].

On to `CC1(C)S[C@@H]2[C@H](NC(=O)[C@H](N)c3ccc(O)cc3)C(=O)N2[C@H]1C(=O)O` [AMOXICILLIN], for which the MIC50 in the experiment with Haemophilus influenzae [1] turned out to be 0.5 µg/mL (≈ 1.37 µM); against Haemophilus influenzae [5], 8 µg/mL (≈ 21.9 µM); against Haemophilus influenzae [6], 2 µg/mL (≈ 5.47 µM). In addition, the MIC90 with Haemophilus influenzae [1] turned out to be 0.5 µg/mL (≈ 1.37 µM); in the experiment with Haemophilus influenzae [5], 32 µg/mL (≈ 87.6 µM); in the experiment on Haemophilus influenzae [6] it was 4 µg/mL (≈ 10.9 µM). In addition, the MIC in the experiment with Haemophilus influenzae [2] is 8 µg/mL (≈ 21.9 µM); against Haemophilus influenzae [3] it was 8 µg/mL (≈ 21.9 µM); in the experiment with Haemophilus influenzae [4], 2 µg/mL (≈ 5.47 µM).

For the origin of these results see ChEMBL document CHEMBL1649324, “In vitro activity of tebipenem, a new oral carbapenem antibiotic, against beta-lactamase-nonproducing, ampicillin-resistant Haemophilus influenzae” (2010).
